Reference: publication PMC3329777 (The Journal of Organic Chemistry, 2010)
Values after ≈ are worked out from the molar mass of the structure shown. Read-outs that look alike come from different tables or passages of the source.

Key:
[1] = Decomposition of polysulfanes with hydroxide ion, monitored by HPLC; format: physicochemical; conditions: 6A-F 2.5 mM, methanol/water 99.9:0.1, after 1 hr
How it was run: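 Test polysulfane mixture (2.5 mM) with acetanilide internal standard (0.25 mM) was treated with NaOH (0.625, 1.25, 1.875 or 2.5 mM) in methanol. After 1 h of equilibration, samples were analysed by reversed-phase C18 HPLC at 1 mL/min, rt, with UV at 254 nm. Elution used a methanol/water gradient of 15→95% methanol over 30 min, held 15 min.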

[2] = Intrinsic solubility determination; format: physicochemical
[3] = cited from earlier work
DU145 (prostate) cells = assay: Cell proliferation assay; format: cell-based, human
How it was run: (§1)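 DU145, PC3 and MDA-MB-231 lines only. Cells came from ATCC frozen stocks. PC3 was grown in F12K, DU145 and MDA-MB-231 in DMEM, all with 10% FBS plus penicillin/streptomycin. Equal cell numbers were seeded and held at 37 °C, 5% CO2 until log phase. Medium was then replaced with test compound (0–30 μM) for 48 h, then removed and plates frozen at -80 °C. After thawing to rt, CyQuant reagent was added and fluorescence read at 485/530 nm. Eight replicates per concentration; values are cell-number increase versus untreated controls, mean ± SE.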

[4] = test system: PC3, DU145, MDA-MB-231 and Jurkat cells; assay: Antiproliferative activity against four human tumor cell lines; format: cell-based
[5] = test system: MDA-MB-231 (breast) cells; assay: Cell proliferation assay; format: cell-based, human
How it was run: as §1

[6] = test system: Jurkat (T-cell leukemia) cells; assay: MTS cytotoxicity assay, Jurkat cells; format: cell-based; conditions: Homo sapiens, 24 h, read-out: IC50 Jurkat
How it was run: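 Jurkat line: cells were kept in RPMI-1640 with 10% fetal bovine serum and penicillin-streptomycin (100 U/mL / 100 μg/mL) at 37 °C, humidified 5% CO2. They were seeded at 2,000 cells/well in 96-well plates. After 24 h they were exposed to a range of test compound concentrations for […]. Growth was measured by MTS reagent with absorbance at 490 nm, expressed relative to compound-free controls, mean ± SE.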

PC3 (prostate) cells = assay: Cell proliferation assay; format: cell-based, human
How it was run: as §1

[7] = Ethanethiol-induced desulfuration; format: physicochemical
[8] = room temperature, equilibrium time 24 h, average of three measurements

Polysulfanes and elemental sulfur distribution (HPLC, internal standard = 100) ([1]; 0.25 hydroxide ion equivalents)	Polysulfanes and elemental sulfur distribution (HPLC, internal standard = 100) ([1]; 0.5 hydroxide ion equivalents)	Polysulfanes and elemental sulfur distribution (HPLC, internal standard = 100) ([1]; 0.75 hydroxide ion equivalents)	Polysulfanes and elemental sulfur distribution (HPLC, internal standard = 100) ([1]; 1.0 hydroxide ion equivalents)	Structure (SMILES)	further results
2.3	2.1	1.8	1.5	COCCOCCOCCNC(=O)c1ccc2ssssssc2c1 [Compound 6D, N-(2-(2-(2-methoxyethoxy)ethoxy)ethyl)benzo[g][1,2,3,4,5,6]hexathiocine-8-carboxamide]	
3.0	2.8	4.7	1.6	COCCOCCOCCNC(=O)c1ccc2c(c1)SSSSSSS2 [Compound 6E, N-(2-(2-(2-Methoxyethoxy)ethoxy)ethyl)benzo[h][1,2,3,4,5,6,7]heptathionine-9-carboxamide]	
				Sc1ccccc1S [1,2-Benzenedithiol]	IC50 (DU145 (prostate) cells; Homo sapiens, DU-145, 48 h, read-out: IC50 DU145): > 30 µM; Inhibition of proliferation of DU145 cells (DU145 (prostate) cells; at concentrations of 10 μM and above, 48 h): ~ 40%; Toxicity to the cancer cell lines (in words) [4]: nontoxic; Effect on proliferation of MDA-MB-231 cells ([5]; 48 h): minimal effect; IC50 ([5]; Homo sapiens, MDA-MB-231, 48 h, read-out: IC50 MDA-MB-231): > 30 µM; IC50 [6]: 60 µM; Effect on growth of PC3 cells (PC3 (prostate) cells; 48 h): stimulated the growth; IC50 PC-3 (PC3 (prostate) cells; 48 h incubation, 0–30 μM, 96-well plates): No effect
362.4	289.2	222.9	163.9	COCCOCCOCCNC(=O)c1ccc2c(c1)SSSSS2 [Compound 6C, N-(2-(2-(2-Methoxyethoxy)ethoxy)ethyl)benzo[f][1,2,3,4,5]pentathiepine-7-carboxamide]	Time of ethanethiol-induced desulfuration ([7]; in aqueous methanol): ~ 2 min; Time of ethanethiol-induced desulfuration ([7]; in benzene): 4 h
10.9	13.2	14.2	14.2	COCCOCCOCCNC(=O)c1ccc2c(c1)SSS2 [Compound 6A, N-(2-(2-(2-Methoxyethoxy)ethoxy)ethyl)benzo[d][1,2,3]trithiole-5-carboxamide]	

Structure (SMILES)	Polysulfanes and elemental sulfur distribution (HPLC, internal standard = 100) ([1]; 0.25 hydroxide ion equivalents)	Polysulfanes and elemental sulfur distribution (HPLC, internal standard = 100) ([1]; 0.5 hydroxide ion equivalents)	Polysulfanes and elemental sulfur distribution (HPLC, internal standard = 100) ([1]; 0.75 hydroxide ion equivalents)	Polysulfanes and elemental sulfur distribution (HPLC, internal standard = 100) ([1]; 1.0 hydroxide ion equivalents)	further results
[S] [Compound S8, Elemental sulfur]	12.3	23.1	26.7	32.4	Fold lower solubility by comparison to 6A-F [2]: ~ 50 fold; Solubility in methanol [2, 8]: 330 ± 30 µg/mL (≈ 10.3 mM); Solubility in water [2, 8]: 0.14 ± 0.02 µg/mL (≈ 0.00437 mM); Solubility in ethanol [3]: 510 µg/mL (≈ 15.9 mM); Solubility in water [3]: 0.4 µg/mL (≈ 0.0125 mM)
COCCOCCOCCNC(=O)c1ccc2c(c1)SSSSSSSSS2 [Compound 6F, N-(2-(2-(2-Methoxyethoxy)ethoxy)ethyl)benzo[j][1,2,3,4,5,6,7,8,9]nonathiacyclo-undecine-11-carboxamide]	2.1	3.7	3.8	3.1	
